This note sets out measurements from ChEMBL document CHEMBL3244217, “Metabolism of cis-delta4-15(S)-15-methylprostaglandin F1alpha methyl ester in the rat” (J Med Chem, 1978).

Holding throughout (parameters): dose 0.28 mg/kg, route oral
Data set [1] deals with Rattus norvegicus. The data set can be described thus: Drug level in Sprague-Dawley rat treated with [3H]-cis-delta4-15(S)-15-methylprostaglandin F1alpha methyl ester at 0.28 mg/kg, po assessed compound formation. Type of data set: ADME, organism-based. The note with it: in vivo.
The subject of data set [2] is Rattus norvegicus. In words: Drug metabolism in Sprague-Dawley rat assessed as metabolite 2 (cis-delta4-15-methylprostaglandin F1alpha) formation at 0.28 mg/kg, po administered as single dose. Type of data set: ADME, organism-based. The following applies: in vivo. The gist of the method: (§1)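 Urine was extracted on an Amberlite XAD-2 column and partially purified by silicic acid chromatography. Components were then separated by reversed-phase partition chromatography on Sephadex LH-20 (isooctyl alcohol–chloroform–methanol–water, 15:15:114:86), collecting 9-mL fractions. Identification used GC with radioactivity monitoring (3.8% UCW-98, 200 °C) and GC-MS of methyl ester, O-methoxime and trimethylsilyl derivatives; silylation was at 50 °C for 1 h.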

Data set [3] concerns Rattus norvegicus. The data set can be described thus: Toxicity in Sprague-Dawley rat assessed as fecal stained abdominal area at 0.28 mg/kg, po after 3 days. Type of data set: organism-based, Abdomen. The note with it: in vivo, 72 h.
The subject of data set [4] is Rattus norvegicus. The data set can be described thus: Toxicity in Sprague-Dawley rat assessed as mortality at 0.28 mg/kg, po. It counts as organism-based. The note with it: in vivo. In short, it runs like this: (§2)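 Fifteen rats were kept in metabolism cages for 17 days. Each morning they received an oral dose of 0.25 mg of tritium-labelled drug (1 × 10^7 dpm). The animals were watched for side effects, including depression, diarrhoea, faecal staining of the abdomen and mortality, over the chronic dosing period.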

In data set [5] the test system is Rattus norvegicus. The data set can be described thus: Toxicity in Sprague-Dawley rat assessed as diarrhea at 0.28 mg/kg, po up to 1 to 3 days. The following applies: in vivo. Type of data set: organism-based. In short, it runs like this:
as §2

For data set [6], the system named is Rattus norvegicus. The data set can be described thus: Drug metabolism in Sprague-Dawley rat assessed as metabolite 5 ((4aR,5R,6R,7aS)-6-hydroxy-5-((S)-3-hydroxy-3-methyloct-1-enyl)hexahydrocyclopenta[b]pyran-2(3H)-one) formation at 0.28 mg/kg, po administered as single dose. It counts as ADME, organism-based. The note with it: in vivo. In short, it runs like this: as §1

The test system of data set [7] is Rattus norvegicus. In words: Toxicity in Sprague-Dawley rat assessed as fecal stained abdominal area at 0.28 mg/kg, po up to 1 to 3 days. Type of data set: organism-based, Abdomen. The note with it: in vivo. In short, it runs like this:
as §2

The nature of data set [8]: Drug excretion in Sprague-Dawley rat urine at 0.28 mg/kg, po administered as single dose within 74 hrs relative to control. It counts as ADME, organism-based. The following applies: read-out: Drug excretion. In short, it runs like this:
(§3)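 Four female Sprague-Dawley rats (Upjohn strain), about 200 g, were fasted overnight and each given one 0.28-mg oral dose of tritium-labeled drug (1.24 × 10^7 dpm) in distilled water by gastric tube. They were then kept in metabolism cages with free food and water, and urine and feces were collected at intervals. Radioactivity was read by liquid scintillation with external-standard quench correction. Urine aliquots (0.2 mL) were counted directly; feces were homogenized in water and aliquots dried and combusted before counting.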

The subject of data set [9] is Rattus norvegicus. The data set can be described thus: Drug metabolism in Sprague-Dawley rat assessed as metabolite 3 (15-methyl-2,3-dinorprostaglandin F1alpha) formation at 0.28 mg/kg, po administered as single dose. Type of data set: ADME, organism-based. The following applies: in vivo. In short, it runs like this:
as §1

In data set [10] the test system is Rattus norvegicus. In words: Toxicity in Sprague-Dawley rat assessed as depression at 0.28 mg/kg, po after 3 days. Type of data set: organism-based. The following applies: in vivo, 72 h.
Data set [11] has as its system Rattus norvegicus. In words: Drug metabolism in Sprague-Dawley rat assessed as metabolite 4 (15-methyl-2,3,4,5-tetranorprostaglandin F1alpha) formation at 0.28 mg/kg, po administered as single dose. It counts as ADME, organism-based. The following applies: in vivo. In short, it runs like this: as §1
In data set [12] the test system is Rattus norvegicus. In words: Toxicity in Sprague-Dawley rat assessed as depression at 0.28 mg/kg, po up to 1 to 3 days. Type of data set: organism-based. The note with it: in vivo. The gist of the method:
as §2

For data set [13], the system named is Rattus norvegicus. In words: Toxicity in Sprague-Dawley rat assessed as diarrhea at 0.28 mg/kg, po after 3 days. It counts as organism-based. The following applies: in vivo, 72 h.
Data set [14] is described as follows: Drug excretion in Sprague-Dawley rat feces at 0.28 mg/kg, po administered as single dose within 74 hrs relative to control. It counts as ADME, organism-based. The following applies: faeces, read-out: Drug excretion. The gist of the method:
as §3

For the compound `CCCCC[C@](C)(O)/C=C/[C@@H]1[C@@H](CCC(=O)O)[C@@H](O)C[C@H]1O`, the Drug metabolism result in the data set with Rattus norvegicus [1] is “metabolite_detected”.

With `CCCCC[C@](C)(O)/C=C/[C@@H]1[C@H]2CCC(=O)O[C@H]2C[C@H]1O`, the Drug metabolism entry in the data set with Rattus norvegicus [1] is on record as “metabolite_detected”.

Take `[3H]O[C@H]1C[C@@H](O)[C@H](/C=C/[C@@](C)(O)CCCCC)[C@H]1CC/C=C\CCC(=O)OC`: the Drug metabolism result in the data set on Rattus norvegicus [2], in the data set on Rattus norvegicus [6], with Rattus norvegicus [9] and in the data set with Rattus norvegicus [11] was “metabolite_detected” in each case. Besides, the Activity entry is “Non-toxic” in the data set with Rattus norvegicus [3]; “Non-toxic” with Rattus norvegicus [4]; “Toxic” in the data set on Rattus norvegicus [5]; “Toxic” in the data set on Rattus norvegicus [7]; “Non-toxic” in the data set with Rattus norvegicus [10]; “Toxic” in the data set on Rattus norvegicus [12]. Besides, the Activity result in the data set on Rattus norvegicus [13] is “Non-toxic”. For the same compound, the values for the dose excreted at 74 h in data set [8] and in data set [14] were 30% and 38%, respectively.

With `CCCCC[C@](C)(O)/C=C/[C@@H]1[C@@H](CC/C=C\CCC(=O)O)[C@@H](O)C[C@H]1O`, in the data set with Rattus norvegicus [1], the Drug metabolism result is given as “metabolite_detected”.

Turning to `CCCCC[C@](C)(O)/C=C/[C@@H]1[C@@H](CCCCC(=O)O)[C@@H](O)C[C@H]1O`, the Drug metabolism entry in the data set on Rattus norvegicus [1] is reported as “metabolite_detected”.
